From article PMC8148061 (Acta Pharmaceutica Sinica. B, 2020)

Tests used:
Bcr-Abl^T315I = Bcr-Abl^T315I (Homo sapiens, UniProt P00519+P11274, T315I); assay: Western blot degradation study in Ba/F3 cells expressed Bcr-Abl^T315I; format: cell-based; conditions: for DR against Ba/F3 Bcr-Abl^T315I (%) 100 nmol/L / DR against Ba/F3 Bcr-Abl^T315I (%) 300 nmol/L: 24 h treatment, Western blot
K562 = assay: Antiproliferation cell assay; format: cell-based, human; conditions: Homo sapiens, K562, 72 h, read-out: Cellular inhibition IC50 K562
Summary of the method: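 K562 (ATCC) cells were grown in RPMI-1640 with 10% FBS, penicillin, streptomycin and 2 mmol/L glutamine at 37 °C in humidified CO2. Log-phase cells were seeded at ~3000/well, rested overnight, then exposed to test compound or vehicle for 72 h (10 mmol/L DMSO stocks). CCK-8 was read as OD450−OD650, with viability normalised to no-cell blank and vehicle wells. IC50 came from concentration–response curve fitting, mean ± SD.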

Ba/F3 Bcr-Abl^WT = assay: Antiproliferation cell assay; format: cell-based; conditions: Mus musculus, BaF3, 72 h, read-out: Cellular inhibition IC50 Ba/F3 Bcr-Abl^WT
Ba/F3 Bcr-Abl^T315I = assay: Antiproliferation cell assay; format: cell-based; conditions: Mus musculus, BaF3, 72 h, read-out: Cellular inhibition IC50 Ba/F3 Bcr-Abl^T315I
Bcr-Abl^WT = Bcr-Abl^WT (Homo sapiens, UniProt P00519+P11274); assay: Western blot degradation study in K562 cells; format: cell-based; conditions: 24 h treatment (data not shown)

Row | SMILES | DR against Ba/F3 Bcr-Abl^T315I (%) 100 nmol/L (Bcr-Abl^T315I) [%] | DR against Ba/F3 Bcr-Abl^T315I (%) 300 nmol/L (Bcr-Abl^T315I) [%] | IC50 (K562) [nM] | IC50 (Ba/F3 Bcr-Abl^WT) [nM] | IC50 (Ba/F3 Bcr-Abl^T315I) [nM] | degradation potency relative to GZD824 (Bcr-Abl^T315I; DR at 300 nmol/L) [fold] | degradation on K562 cells expressing Bcr-Abl (Bcr-Abl^WT) | improvement of DR compared with 7a (Bcr-Abl^T315I; DR at 300 nmol/L)
1 | Cc1ccc(C(=O)Nc2ccc(CN3CCN(CCCCC(=O)Nc4cccc5c4C(=O)N(C4CCC(=O)NC4=O)C5=O)CC3)c(C(F)(F)F)c2)cc1C#Cc1cnc2[nH]ncc2c1 (stereo not shown) [7m, 3-((1H-Pyrazolo[3,4-b]pyridin-5-yl)ethynyl)-N-(4-((4-(5-((2-(2,6-dioxopiperidin-3-yl)-1,3-dioxoisoindolin-4-yl)amino)-5-oxopentyl)piperazin-1-yl)methyl)-3-(trifluoromethyl)phenyl)-4-methylbenzamide] | 49.84 | 48.67 | 3 ± 1.2 | 4.3 ± 0.1 | 25 ± 10.4 | – | – | –
2 | Cc1ccc(C(=O)Nc2ccc(CN3CCN(CCCCCC(=O)Nc4cccc5c4C(=O)N(C4CCC(=O)NC4=O)C5=O)CC3)c(C(F)(F)F)c2)cc1C#Cc1cnc2[nH]ncc2c1 (stereo not shown) [7n, 3-((1H-Pyrazolo[3,4-b]pyridin-5-yl)ethynyl)-N-(4-((4-(6-((2-(2,6-dioxopiperidin-3-yl)-1,3-dioxoisoindolin-4-yl)amino)-6-oxohexyl)piperazin-1-yl)methyl)-3-(trifluoromethyl)phenyl)-4-methylbenzamide] | 21.64 | 30.39 | 2.1 ± 0.1 | 4.2 ± 0.3 | 33.4 ± 1.6 | – | – | –
3 | Cc1ccc(C(=O)Nc2ccc(CN3CCN(CCCCCCCCC(=O)Nc4cccc5c4C(=O)N(C4CCC(=O)NC4=O)C5=O)CC3)c(C(F)(F)F)c2)cc1C#Cc1cnc2[nH]ncc2c1 (stereo not shown) [7p, 3-((1H-Pyrazolo[3,4-b]pyridin-5-yl)ethynyl)-N-(4-((4-(9-((2-(2,6-dioxopiperidin-3-yl)-1,3-dioxoisoindolin-4-yl)amino)-9-oxononyl)piperazin-1-yl)methyl)-3-(trifluoromethyl)phenyl)-4-methylbenzamide] | 3.61 | 63.47 | 14 ± 4.5 | 4.5 | 21.8 ± 8.3 | – | – | –
4 | Cc1ccc(C(=O)Nc2ccc(CN3CCN(CCCCCCCCCCC(=O)Nc4cccc5c4C(=O)N(C4CCC(=O)NC4=O)C5=O)CC3)c(C(F)(F)F)c2)cc1C#Cc1cnc2[nH]ncc2c1 (stereo not shown) [7q, 3-((1H-Pyrazolo[3,4-b]pyridin-5-yl)ethynyl)-N-(4-((4-(11-((2-(2,6-dioxopiperidin-3-yl)-1,3-dioxoisoindolin-4-yl)amino)-11-oxoundecyl)piperazin-1-yl)methyl)-3-(trifluoromethyl)phenyl)-4-methylbenzamide] | 5.33 | 14.25 | 46.4 ± 21.2 | 36.1 ± 0.9 | 70.1 ± 34.3 | – | – | –
5 | Cc1ccc(C(=O)Nc2ccc(CN3CCN(CCCCCCCCCCCCCCC(=O)Nc4cccc5c4C(=O)N(C4CCC(=O)NC4=O)C5=O)CC3)c(C(F)(F)F)c2)cc1C#Cc1cnc2[nH]ncc2c1 (stereo not shown) [7t, 3-((1H-Pyrazolo[3,4-b]pyridin-5-yl)ethynyl)-N-(4-((4-(15-((2-(2,6-dioxopiperidin-3-yl)-1,3-dioxoisoindolin-4-yl)amino)-15-oxopentadecyl)piperazin-1-yl)methyl)-3-(trifluoromethyl)phenyl)-4-methylbenzamide] | 13.75 | 28.73 | 190 ± 26.6 | 363.7 ± 2.4 | 399 ± 248 | – | – | –
6 | Cc1ccc(C(=O)Nc2ccc(CN3CCN(C)CC3)c(C(F)(F)F)c2)cc1C#Cc1cnc2[nH]ncc2c1 [GZD824, reference compound] | 2.59 | 20.62 | 1.6 ± 0.7 | 6.8 ± 5.3 | 31 ± 11.7 | – | – | –
7 | Cc1ccc(C(=O)Nc2ccc(CN3CCN(CCOCCOCCC(=O)Nc4cccc5c4C(=O)N(C4CCC(=O)NC4=O)C5=O)CC3)c(C(F)(F)F)c2)cc1C#Cc1cnc2[nH]ncc2c1 (stereo not shown) [compound 7a, 3-((1H-Pyrazolo[3,4-b]pyridin-5-yl)ethynyl)-N-(4-((4-(2-(2-(3-((2-(2,6-dioxopiperidin-3-yl)-1,3-dioxoisoindolin-4-yl)amino)-3-oxopropoxy)ethoxy)ethyl)piperazin-1-yl)methyl)-3-(trifluoromethyl)phenyl)-4-methylbenzamide] | −15.35 | 39.01 | 7.9 ± 5.2 | 10 ± 2.1 | 83.2 ± 27.8 | 2 | does not exhibit obvious degradation | –
8 | Cc1ccc(C(=O)Nc2ccc(CN3CCN(CCOCCOCCOCCC(=O)Nc4cccc5c4C(=O)N(C4CCC(=O)NC4=O)C5=O)CC3)c(C(F)(F)F)c2)cc1C#Cc1cnc2[nH]ncc2c1 (stereo not shown) [compound 7h, 3-((1H-Pyrazolo[3,4-b]pyridin-5-yl)ethynyl)-N-(4-((4-(2-(2-(2-(3-((2-(2,6-dioxopiperidin-3-yl)-1,3-dioxoisoindolin-4-yl)amino)-3-oxopropoxy)ethoxy)ethoxy)ethyl)piperazin-1-yl)methyl)-3-(trifluoromethyl)phenyl)-4-methylbenzamide] | 16.86 | 78.34 | 13.7 ± 9.3 | 10.6 ± 2.6 | 83.4 ± 31.6 | – | – | about 2 fold
